Test results as given in publication PMC4773674 (Journal of Diabetes Investigation, 2015).

Experiments:
[1] = Serum IDeg pharmacokinetics; format: in vivo, Japanese patients with type 1 diabetes
Procedure, shortened: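 Serum drug levels were measured by specific sandwich ELISA. Troughs were drawn before each of 6 once-daily doses given at 20.00 h. After the last dose, samples were taken every 1–2 h to 24 h, then at 30, 36, 48, 72, 96 and 120 h. Post-hoc steady-state time was the time from first dose until troughs exceeded 90% of final plateau.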

[2] = Safety: adverse events, hypoglycemic episodes, injection-site reactions; format: in vivo, Japanese patients with type 1 diabetes
Procedure, shortened: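 Randomized, double-blind, two-period crossover trial with once-daily […] dosing at 20.00 h for 6 days; periods separated by 7–21-day washout; insulin aspart boluses allowed. Safety end-points: AEs, injection-site reactions, ECG, vital signs, labs. Confirmed hypoglycemia: severe (ADA definition), plasma glucose <3.1 mmol/L, or full blood glucose <2.8 mmol/L.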

[3] = cited from earlier work

For insulin degludec [IDeg], the “Time to steady state (trough concentrations exceeding 90% of final plateau)” value ([1]; once-daily dosing, all Japanese patients, confirmed by post-hoc analyses) was 2 to 3 days, the “Time for which serum IDeg was detectable after the last dose” value ([1]; steady state, 120 h = end of observation period, Japanese patients) was “at least 120 h” and the Tolerability ([2]; 6 days of once-daily 0.4 U/kg, 22 Japanese type 1 diabetes patients) was “well tolerated”. For the same substance, the Injection-site reactions ([2]; after treatment with IDeg) was “no injection‐site reactions were recorded”, the “Serious AEs” value ([2]; after treatment with IDeg) was “No serious AEs occurred” and the “Treatment-emergent AEs (other than hypoglycemia), number” value ([2]; after treatment with IDeg, all AEs mild) was “three”. For the same substance, the “Patients with confirmed treatment-emergent hypoglycemic episodes, number” value ([2]; fixed dose 0.4 U/kg) was 13 patients, the “Confirmed treatment-emergent hypoglycemic episodes, number” value ([2]; fixed dose 0.4 U/kg, confirmed = severe, or plasma glucose <3.1 mmol/L) was 93 and the “AUCτ,SS, 24-h exposure” value ([3]; Caucasian patients, 0.4 U/kg) was 82,612 pmol h/L. For the same substance, the “Time to steady state” value ([3]; previously shown) was 2 to 3 days.
